Results reported in ChEMBL document CHEMBL5335820, “Novel quinolinepiperazinyl-aryltetrazoles targeting the blood stage of Plasmodium falciparum” (RSC Med Chem, 2024).
Activity calls are given as the source filed them.

Legend:
Assay type in all cases: functional, organism-based
[1] = system: Plasmodium falciparum; experiment: Antiplasmodial activity against chloroquine resistant schizont stage Plasmodium falciparum INDO infected in human erythrocytes assessed as decrease in parasitemia at 5.62 uM incubated for 4 hrs by time-kill kinetics based FACS analysis; conditions: Erythrocyte
Summary of the method: (§1)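 PfINDO early schizonts (32–36 h post-invasion) and late schizonts (42–45 h post-invasion) were exposed to 5.62 or 4.30 μM for up to 16 h, washed at 4 h intervals, then cultured drug-free to a total of 96 h. Parasitemia was counted by FACS on 10^5 cells at the end of the second cycle; schizont rupture was checked microscopically.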

[2] = system: Plasmodium falciparum; experiment: Synergistic antiplasmodial activity against multidrug-resistant Plasmodium falciparum Cam3.1R539T infected in human erythrocytes at 8 times IC50 concentration incubated for 72 hrs in presence of pyrimethamine by SYBR green I staining based fluorescence assay; conditions: Erythrocyte
Summary of the method: (§2)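 P. falciparum Cam3.1R539T in O+ human erythrocytes, 1% parasitemia, 2% haematocrit. 8× IC50 stocks of test compound and standard drug were mixed at molar ratios 4:1, 3:2, 2:3 and 1:4, then serially diluted two-fold. Plates were incubated 72 h at 37 °C and read by SYBR Green I lysis. Controls were 0.4% DMSO (100% growth) and 4 μM chloroquine (0% growth). ΣFIC = FICA + FICB; <1 synergistic, 1.0–2.0 additive, >2.0 antagonistic.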

[3] = system: Plasmodium falciparum; experiment: Antiplasmodial activity against chloroquine resistant schizont stage Plasmodium falciparum INDO infected in human erythrocytes assessed as prevention of schizont rupture at 5.62 uM incubated for 4 hrs by time-kill kinetics based FACS analysis; conditions: Erythrocyte; summary of the method: as §1
[4] = system: Plasmodium falciparum; experiment: Synergistic antiplasmodial activity against multidrug-resistant Plasmodium falciparum Cam3.1R539T infected in human erythrocytes at 8 times IC50 concentration incubated for 72 hrs in presence of mefloquine by SYBR green I staining based fluorescence assay; conditions: Erythrocyte; summary of the method: as §2
[5] = system: Plasmodium falciparum; experiment: Additive antiplasmodial activity against multidrug-resistant Plasmodium falciparum Cam3.1R539T infected in human erythrocytes at 8 times IC50 concentration incubated for 72 hrs in presence of pyrimethamine by SYBR green I staining based fluorescence assay; conditions: Erythrocyte; summary of the method: as §2
[6] = system: Plasmodium falciparum; experiment: Antiplasmodial activity against chloroquine resistant schizont stage Plasmodium falciparum INDO infected in human erythrocytes assessed as decrease in parasitemia at 4.30 uM incubated for 4 hrs by time-kill kinetics based FACS analysis; conditions: Erythrocyte, dose 4.3 µM; summary of the method: as §1

Measured: Activity

Clc1ccc2c(N3CCN(CCCn4nnc(-c5ccc(Br)cc5)n4)CC3)ccnc2c1
active: [1] | [2] | [3] | [4]

O=C(Cn1nnc(-c2cccc([N+](=O)[O-])c2)n1)N1CCN(c2ccnc3cc(Cl)ccc23)CC1
active: [5] | [6]
